Data set [1] can be described thus: Antiproliferative activity against human MCF10A cells after 48 hrs by SRB assay. The class given is cell-based, MCF-10A. The gist of the method:
(§1)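 Cells (5000–10,000/well) preincubated 24 h at 37 °C, 5% CO2; MCF10A kept in mammary epithelial basal medium with MEGM supplements. Seven concentrations from 2–10-fold serial dilutions, with ≤0.1% DMSO vehicle control, were given for 48 h. Cells were TCA-fixed (10% final), then stained with 0.4% SRB. Dye was solubilized in 10 mM Tris base and read at 515–564 nm. GI50 came from variable-slope sigmoidal fits, triplicates, ≥2 experiments.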

Data set [2] concerns MDA-MB-231. In words: Antiproliferative activity against human p53, pRB mutant and estrogen receptor deficient MDA-MB-231 cells after 48 hrs by SRB assay. The class given is functional. The conditions noted are these: MDA-MB-231, 48 h. The gist of the method:
as §1
For orientation: The SRB assay estimates cell density from bound dye.

Data set [3] concerns MCF7. In words: Antiproliferative activity against human p53+/- MCF7 cells after 48 hrs by SRB assay. It counts as functional. The conditions noted are these: MCF7, 48 h. The gist of the method: as §1
Data set [4] has as its system MDA-MB-231. Kind of data set: Ratio of compound GI50 to cisplatin GI50 for human p53, pRB mutant and estrogen receptor deficient MDA-MB-231 cells after 48 hrs by SRB assay. It counts as functional.
Data set [5] concerns MCF7. Kind of data set: Ratio of GI50 for human MCF10A cells to GI50 for human p53+/- MCF7 cells.
Data set [6] deals with MCF7. Kind of data set: Ratio of compound GI50 to cisplatin GI50 for human p53+/- MCF7 cells after 48 hrs by SRB assay. It counts as functional.
In data set [7] the test system is MDA-MB-231. Kind of data set: Ratio of GI50 for human MCF10A cells to GI50 for human p53, pRB mutant and estrogen receptor deficient MDA-MB-231 cells.

In general, GI50 refers to the concentration that inhibits growth by half. Low values mean greater sensitivity of the cells, high ones lower sensitivity of the cells. As for `Clc1ccc2c(NCCCN3CCCC3)ccnc2c1`, the 50% growth inhibitory concentration (GI50) at 48 h in data set [1] stood at 45.8 µM. Besides, the GI50 came to 29.8 µM in data set [2] and 21.4 µM in data set [3].

In turn, `Clc1ccc2c(NCCCN3CCOCC3)ccnc2c1` displayed a concentration for 50% growth inhibition (GI50) at 48 h in data set [1] of 86.5 µM. Also, the 50% growth inhibitory concentration (GI50) came out at 40.2 µM in data set [2] and 17.2 µM in data set [3].

The compound `CN1CCN(CCCNc2ccnc3cc(Cl)ccc23)CC1` showed a GI50 at 48 h in data set [1] of 16.7 µM. The GI50 in data set [2] was found to be 19.1 µM; in data set [3], 17.1 µM.

As for `Clc1ccc2c(NCCCN3CCN(c4ccccc4)CC3)ccnc2c1`, the GI50 at 48 h in data set [1] is 12.6 µM. In addition, the GI50 in data set [2] was 15.9 µM; in data set [3], 12.8 µM.

With `Clc1ccc2c(NCCCN3CCN(c4ccnc5cc(Cl)ccc45)CC3)ccnc2c1`, in data set [1], growth was halved (GI50 at 48 h) at 8.72 µM. The GI50 in data set [2] stood at 7.52 µM; in data set [3], 5.42 µM.

As for `FC(F)(F)c1ccc2c(N3CCN(CCCNc4ccnc5cc(Cl)ccc45)CC3)ccnc2c1`, the RatioGI50 in data set [4] is on record as 3.7; in data set [5], 2.58; in data set [6], 5.16; in data set [7], 2.03. The compound also showed a GI50 at 48 h in data set [1] of 12.9 µM. Besides, the 50% growth inhibitory concentration (GI50) in data set [2] was determined as 6.33 µM; in data set [3], 4.99 µM.

Compound `O=C1C(=O)N(CCCNc2ccnc3cc(Cl)ccc23)c2ccccc21` gave a GI50 at 48 h in data set [1] of 35.9 µM. Further, the concentration for 50% growth inhibition (GI50) in data set [2] was 47.6 µM; in data set [3] it was 23.5 µM.

Take `O=C1C(=O)N(CCCNc2ccnc3cc(Cl)ccc23)c2cccc(Cl)c21`: halving of growth in data set [1] (GI50 at 48 h) required 84.8 µM. In addition, the 50% growth inhibitory concentration (GI50) was 55.6 µM in data set [2] and 46.7 µM in data set [3].

With `O=C1C(=O)N(CCCNc2ccnc3cc(Cl)ccc23)c2cccc(Br)c21`, growth in data set [1] was halved (GI50 at 48 h) at 20.8 µM. For the same compound, the results for the GI50 in data set [2] and in data set [3] were 16.8 µM and 6.57 µM, respectively.

Regarding `O=C1C(=O)N(CCCNc2ccnc3cc(Cl)ccc23)c2cc(Cl)ccc21`, it took 6.88 µM to inhibit growth in data set [1] by half (GI50 at 48 h). The 50% growth inhibitory concentration (GI50) is 15.8 µM in data set [2] and 7.36 µM in data set [3].

In data set [1], `O=C1C(=O)N(CCCNc2ccnc3cc(Cl)ccc23)c2cc(Br)ccc21` came in with a 50% growth inhibitory concentration (GI50) at 48 h of 19.9 µM. For the same compound, the values for the GI50 in data set [2] and in data set [3] were 35 µM and 16.6 µM, respectively.

In data set [1], `FC(F)(F)c1ccc2c(NCCCN3CCCC3)ccnc2c1` gave a GI50 at 48 h of 58.6 µM. In addition, the GI50 turned out to be 70.4 µM in data set [2] and 36.8 µM in data set [3].

On to `FC(F)(F)c1ccc2c(NCCCN3CCCCC3)ccnc2c1`, for which halving of growth in data set [1] (GI50 at 48 h) required 48.8 µM. Moreover, the GI50 in data set [2] was determined as 38.6 µM; in data set [3], 32.6 µM.

In turn, `FC(F)(F)c1ccc2c(NCCCN3CCOCC3)ccnc2c1` had a GI50 at 48 h in data set [1] of 26.5 µM. For the same compound, the results for the GI50 in data set [2] and in data set [3] were 79.8 µM and 38.8 µM, respectively.

Consider `CN1CCN(CCCNc2ccnc3cc(C(F)(F)F)ccc23)CC1`, for which halving of growth in data set [1] (GI50 at 48 h) required 51.7 µM. Further, the GI50 in data set [2] amounted to 43.3 µM; in data set [3], 30.8 µM.

For `FC(F)(F)c1ccc2c(NCCCN3CCN(c4ccccc4)CC3)ccnc2c1`, in data set [1], the 50% growth inhibitory concentration (GI50) at 48 h amounted to 19.8 µM. The GI50 came out at 9.9 µM in data set [2] and 8.75 µM in data set [3].

`FC(F)(F)c1ccc2c(NCCCN3CCN(c4ccnc5cc(Cl)ccc45)CC3)ccnc2c1` yielded a GI50 at 48 h in data set [1] of 8.84 µM. The RatioGI50 in data set [5] is 1.92; in data set [7], 2.05. Further, the GI50 amounted to 4.31 µM in data set [2] and 4.6 µM in data set [3].

As for `FC(F)(F)c1ccc2c(NCCCN3CCN(c4ccnc5cc(C(F)(F)F)ccc45)CC3)ccnc2c1`, in data set [1], the GI50 at 48 h stood at 30 µM. In addition, the GI50 in data set [2] came to 25.7 µM; in data set [3] it was 17.2 µM.

In data set [1], `O=C1C(=O)N(CCCNc2ccnc3cc(C(F)(F)F)ccc23)c2ccccc21` showed a GI50 at 48 h of 46.8 µM. Moreover, the GI50 in data set [2] amounted to 54.1 µM; in data set [3], 45.3 µM.

`O=C1C(=O)N(CCCNc2ccnc3cc(C(F)(F)F)ccc23)c2cccc(Cl)c21` had a GI50 at 48 h in data set [1] of 20.2 µM. Further, the GI50 in data set [2] was found to be 50.2 µM; in data set [3] it was 18.8 µM.

For the compound `O=C1C(=O)N(CCCNc2ccnc3cc(C(F)(F)F)ccc23)c2cccc(Br)c21`, the 50% growth inhibitory concentration (GI50) at 48 h in data set [1] turned out to be 33.7 µM. The GI50 in data set [2] was 49.4 µM; in data set [3] it was 34.4 µM.

As to `O=C1C(=O)N(CCCNc2ccnc3cc(C(F)(F)F)ccc23)c2cc(Cl)ccc21`, the concentration for 50% growth inhibition (GI50) at 48 h in data set [1] was 25.2 µM. For the same compound, the GI50 is 17.4 µM in data set [2] and 14.3 µM in data set [3].

The compound `O=C1C(=O)N(CCCNc2ccnc3cc(C(F)(F)F)ccc23)c2cc(Br)ccc21` had a 50% growth inhibitory concentration (GI50) at 48 h in data set [1] of 14.6 µM. In addition, the values for the GI50 in data set [2] and in data set [3] were 18.9 µM and 7.98 µM, respectively.

As for `CCN(CC)CCCNc1ccnc2cc(Cl)ccc12`, the GI50 at 48 h in data set [1] turned out to be 65.3 µM. The GI50 in data set [2] worked out at 27.8 µM; in data set [3], 17.9 µM.

Compound `Clc1ccc2c(NCCCN3CCCCC3)ccnc2c1` came in with a GI50 at 48 h in data set [1] of 47.8 µM. The GI50 in data set [2] worked out at 38 µM; in data set [3], 17.7 µM.

`CCN(CC)CCCNc1ccnc2cc(C(F)(F)F)ccc12`: halving of growth in data set [1] (GI50 at 48 h) required 45.8 µM. Also, the values for the GI50 in data set [2] and in data set [3] were 57.1 µM and 20.6 µM, respectively.

Consider `CCN(CC)CCCC(C)Nc1ccnc2cc(Cl)ccc12` (stereo not given) [CHLOROQUINE], for which growth in data set [1] was halved (GI50 at 48 h) at 81.3 µM. In other words, the double-digit micromolar range.

The values above are taken from ChEMBL document CHEMBL1240425, “Design and synthesis of chloroquine analogs with anti-breast cancer property” (Eur J Med Chem, 2010).
